Source: ChEMBL document CHEMBL4406794, “N-(7-Cyano-6-(4-fluoro-3-(2-(3-(trifluoromethyl)phenyl)acetamido)phenoxy)benzo[d]thiazol-2-yl)cyclopropanecarboxamide (TAK-632) Analogues as Novel Necroptosis Inhibitors by Targeting Receptor-Interacting Protein Kinase 3 (RIPK3): Synthesis, Structure-Activity Relationships, and in Vivo Efficacy” (J Med Chem, 2019)
pEC50, pKd: −log10 of the molar value. Active and inactive are the calls of the source. The calls are words filed in the database; no cut-off is given here.

Experiments:
[1] = Cytotoxicity against human HT-29 cells measured after 12 hrs by CellTiter-Glo Luminescent assay; type: cell-based
HT-29 = assay: Anti-necroptotic activity in human HT-29 cells assessed as inhibition of […]/SM-164/Z-VAD-fmk-induced necroptosis measured after 16 hrs by celltiter-glo luminescent cell viability assay; conditions: HT-29, 16 h
[2] = target: Receptor-interacting serine/threonine-protein kinase 3 (Homo sapiens, UniProt Q9Y572); assay: Binding affinity to wild-type human partial length RIPK3 (M1 to Q307 residues) expressed in bacterial expression system after 1 hr by quantitative PCR based KINOMEscan assay
Method in brief: (§1)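 KINOMEscan competition binding. Bound kinase eluted with 0.5 μM nonbiotinylated ligand for 30 min and quantified by qPCR. Duplicates averaged.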

[3] = target: T1, Receptor-interacting serine/threonine-protein kinase 1 (Homo sapiens, UniProt Q13546); assay: Binding affinity to wild-type human partial length RIPK1 (M1 to K305 residues) expressed in bacterial expression system after 1 hr by quantitative PCR based KINOMEscan assay; method in brief: as §1
T1 sequence (Q13546 whole entry): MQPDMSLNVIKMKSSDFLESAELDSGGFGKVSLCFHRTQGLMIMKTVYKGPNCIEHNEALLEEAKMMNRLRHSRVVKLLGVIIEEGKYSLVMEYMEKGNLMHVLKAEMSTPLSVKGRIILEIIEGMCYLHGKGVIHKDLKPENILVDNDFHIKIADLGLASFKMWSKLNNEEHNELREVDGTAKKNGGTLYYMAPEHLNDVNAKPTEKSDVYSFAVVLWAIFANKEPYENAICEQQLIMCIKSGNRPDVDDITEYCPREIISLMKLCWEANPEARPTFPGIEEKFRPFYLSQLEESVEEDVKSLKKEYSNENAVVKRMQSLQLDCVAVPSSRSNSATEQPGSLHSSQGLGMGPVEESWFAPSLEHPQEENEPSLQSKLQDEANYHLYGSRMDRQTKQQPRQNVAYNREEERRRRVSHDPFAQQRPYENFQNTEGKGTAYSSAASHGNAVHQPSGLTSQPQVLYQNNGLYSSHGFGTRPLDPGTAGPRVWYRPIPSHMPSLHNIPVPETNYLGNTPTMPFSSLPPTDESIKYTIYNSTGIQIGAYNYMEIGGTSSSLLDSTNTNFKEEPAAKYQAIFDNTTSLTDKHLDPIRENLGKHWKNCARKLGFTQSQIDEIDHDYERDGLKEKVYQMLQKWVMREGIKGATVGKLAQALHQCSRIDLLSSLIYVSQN

Homo sapiens = organism: Homo sapiens; assay: Selectivity ratio of Kd for human partial length RIPK1 (M1 to K305 residues) expressed in bacterial expression system to Kd for wild-type human partial length RIPK3 (M1 to Q307 residues) expressed in bacterial expression system
Mus musculus [4] = assay: (§2) Protection against TNFalpha/Z-VAD-fmk-induced C57BL/6J mouse model of systemic inflammatory response syndrome at 100 mg/kg, po administered via gavage 2 hrs prior to Z-VAD-fmk addition for 15 mins followed by TNFalpha stimulation for 1 hr and subsequent Z-VAD-fmk addition meaured up to 50 hrs post TNFalpha stimulation relative to control; type: functional
Mus musculus [5] = assay: as §2, with “syndrome assessed as increase in body temperature” for “syndrome”, “5 to 50” for “100”, “by electric thermometer” for “relative to control”; type: functional, organism-based
Method in brief: (§3)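 Female C57BL/6 mice, fasted overnight, n=10 per group. Compound given by oral gavage at 5, 25 or 50 mg/kg 2 h before TNF. z-VAD-fmk 180 µg i.p., then 15 min later mTNF-α 400 µg/kg i.v. in endotoxin-free PBS, then a further 70 µg z-VAD-fmk i.p. 1 h later. Body temperature and survival followed, compared with vehicle by one-way ANOVA.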

Mus musculus [6] = assay: as §2, with “25” for “100”; type: functional
Method in brief: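 Overnight-fasted C57BL/6 female mice, n=10 per group. Test compound was given by oral gavage 2 h before mTNF-α. z-VAD-fmk (180 µg) was injected ip, then 15 min later mTNF-α in endotoxin-free PBS was injected iv (400 µg/kg). A second z-VAD-fmk dose (70 µg) was given ip 1 h after TNF. Body temperature and survival were followed against vehicle. One-way ANOVA was used.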

Mus musculus [7] = assay: as §2, with “syndrome assessed as increase in mouse survial” for “syndrome”, “5 to 50” for “100”, “stimulation” for “stimulation relative to control”; type: functional, organism-based; method in brief: as §3

Sequence of Receptor-interacting serine/threonine-protein kinase 3 (Q9Y572 whole entry, the tested form may be a part): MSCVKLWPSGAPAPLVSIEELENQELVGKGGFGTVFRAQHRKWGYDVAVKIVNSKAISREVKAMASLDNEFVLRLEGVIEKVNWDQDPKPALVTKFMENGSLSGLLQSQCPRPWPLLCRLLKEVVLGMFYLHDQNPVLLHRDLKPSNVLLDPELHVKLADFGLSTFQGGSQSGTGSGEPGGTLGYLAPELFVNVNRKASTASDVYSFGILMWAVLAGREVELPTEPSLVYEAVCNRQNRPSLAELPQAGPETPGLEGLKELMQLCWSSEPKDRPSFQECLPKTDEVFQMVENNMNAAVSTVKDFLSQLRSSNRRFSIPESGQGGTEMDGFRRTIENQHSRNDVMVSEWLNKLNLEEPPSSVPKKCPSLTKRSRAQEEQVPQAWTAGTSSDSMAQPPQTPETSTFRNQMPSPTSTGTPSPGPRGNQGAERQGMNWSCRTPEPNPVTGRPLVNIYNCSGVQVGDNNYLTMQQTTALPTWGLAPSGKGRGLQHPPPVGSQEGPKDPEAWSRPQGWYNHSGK

Molecule `N#Cc1cccc(CC(=O)Nc2cc(Oc3ccc4nc(NC(=O)C5CC5)sc4c3)ccc2F)c1` has a CC50 at 12 h [1] greater than 50 µM, a pEC50 (HT-29) of 5.89 and a pKd [2] of 6.92. The pKd [3] was 6.11.
Work on `O=C(Cc1cccc(OC(F)(F)F)c1)Nc1cc(Oc2ccc3nc(NC(=O)C4CC4)sc3c2)ccc1F` yielded a CC50 at 12 h [1] greater than 50 µM, a pEC50 (HT-29) of 7.22 and a pKd [2] of 6.92. It also gave a pKd [3] of 7.31.
With `O=C(Cc1cccc(C(F)(F)F)c1F)Nc1cc(Oc2ccc3nc(NC(=O)C4CC4)sc3c2)ccc1F` the CC50 at 12 h [1] was greater than 50 µM, the pEC50 (HT-29) was 6.31 and the pKd [2] was 7.00. For the same molecule, the pKd [3] was 6.29.
`CC(=O)c1cccc(NC(=O)Nc2cc(Oc3ccc4nc(NC(=O)C5CC5)sc4c3)ccc2F)c1` gave a CC50 at 12 h [1] greater than 50 µM, a pEC50 (HT-29) of 6.00 and a Ratio (Homo sapiens) greater than 94.3. For the same molecule, the pKd [2] was 7.28 and the pKd [3] was less than 5.30.
In the case of `N#Cc1c(Oc2ccc(F)c(NC(=O)Cc3cccc(C(F)(F)F)c3F)c2)ccc2nc(NC(=O)C3CC3)sc12`, the pEC50 (HT-29) was 5.69.
`CCC(=O)Nc1nc2ccc(Oc3ccc(F)c(NC(=O)Cc4cccc(C(F)(F)F)c4)c3)c(C#N)c2s1` showed a pEC50 (HT-29) of less than 4.70.
Work on `O=C(Cc1cccc(C(F)(F)F)c1Cl)Nc1cc(Oc2ccc3nc(NC(=O)C4CC4)sc3c2)ccc1F` yielded a pEC50 (HT-29) of less than 4.70.
Work on `O=C(Cc1cccc(C(F)(F)F)n1)Nc1cc(Oc2ccc3nc(NC(=O)C4CC4)sc3c2)ccc1F` yielded a CC50 at 12 h [1] greater than 50 µM, a pEC50 (HT-29) of 6.49 and a pKd [2] of 6.55. It also gave a pKd [3] of 6.66.
`O=C(Cc1cccc(O)c1)Nc1cc(Oc2ccc3nc(NC(=O)C4CC4)sc3c2)ccc1F` showed a pEC50 (HT-29) of less than 4.70.
With `N#Cc1c(Oc2ccc(F)c(NC(=O)Cc3cccc(C(F)(F)F)c3)c2)ccc2nc(NC(=O)c3ccccc3)sc12` the pEC50 (HT-29) was less than 4.70.
Molecule `O=C(Cc1ccccc1C(F)(F)F)Nc1cc(Oc2ccc3nc(NC(=O)C4CC4)sc3c2)ccc1F` has a pEC50 (HT-29) of 4.95.
`COc1cccc(CC(=O)Nc2cc(Oc3ccc4nc(NC(=O)C5CC5)sc4c3)ccc2F)c1` gave a CC50 at 12 h [1] greater than 50 µM, a pEC50 (HT-29) of 6.48 and a pKd [2] of 7.26. It also gave a pKd [3] of 6.62.
For `COc1cccc(NC(=O)Nc2cc(Oc3ccc4nc(NC(=O)C5CC5)sc4c3)ccc2F)c1`, the CC50 at 12 h [1] was greater than 50 µM, the pEC50 (HT-29) was 5.86 and the Ratio (Homo sapiens) was 52.1. For the same molecule, the pKd [2] was 7.16 and the pKd [3] was 5.44.
For `N#Cc1c(Oc2ccc(F)c(NC(=O)Cc3cccc(C(F)(F)F)c3)c2)ccc2nc(NC(=O)C3CC3)sc12`, the Activity (Mus musculus [4]) was 70%, the CC50 at 12 h [1] was greater than 50 µM and the Activity (Mus musculus [5]) was “Active”. The Activity (Mus musculus [6]) was 20%, the pKd [3] was 6.32 and the Activity (Mus musculus [7]) was “Active”.
Work on `O=C(Cc1ccccn1)Nc1cc(Oc2ccc3nc(NC(=O)C4CC4)sc3c2)ccc1F` yielded a pEC50 (HT-29) of 5.08.
In the case of `O=C(Nc1nc2ccc(Oc3ccc(F)c(NCc4ccc5c(c4)OCO5)c3)cc2s1)C1CC1`, the pEC50 (HT-29) was less than 4.70.
With `N#Cc1c(Oc2ccc(F)c(NC(=O)Cc3cccc(F)c3)c2)ccc2nc(NC(=O)C3CC3)sc12` the pEC50 (HT-29) was less than 4.70.
For `Cc1ccc(CC(=O)Nc2cc(Oc3ccc4nc(NC(=O)C5CC5)sc4c3)ccc2F)cc1C`, the CC50 at 12 h [1] was greater than 50 µM, the pEC50 (HT-29) was 5.78 and the pKd [2] was 7.14. For the same molecule, the pKd [3] was 5.92.
Molecule `O=C(Cc1ccc(F)c(C(F)(F)F)c1)Nc1cc(Oc2ccc3nc(NC(=O)C4CC4)sc3c2)ccc1F` has a CC50 at 12 h [1] greater than 50 µM, a pEC50 (HT-29) of 6.40 and a pKd [2] of 6.89. The pKd [3] was 6.23.
`Cn1cc(CC(=O)Nc2cc(Oc3ccc4nc(NC(=O)C5CC5)sc4c3)ccc2F)c2ccccc21` gave a CC50 at 12 h [1] greater than 50 µM, a pEC50 (HT-29) of 5.42 and a pKd [2] of 5.85. It also gave a pKd [3] of 5.32.
Molecule `N#Cc1c(Oc2ccc(F)c(NC(=O)Cc3ccccc3)c2)ccc2nc(NC(=O)C3CC3)sc12` has a pEC50 (HT-29) of less than 4.70.
Work on `O=C(Cc1cccc([N+](=O)[O-])c1)Nc1cc(Oc2ccc3nc(NC(=O)C4CC4)sc3c2)ccc1F` yielded a CC50 at 12 h [1] greater than 50 µM, a pEC50 (HT-29) of 6.21 and a pKd [2] of 6.96. It also gave a pKd [3] of 6.11.
For `O=C(Cc1cccc(C(F)(F)F)c1)Nc1cc(Oc2ccc3nc(NC(=O)C4CC4)sc3c2)ccc1F`, the Activity (Mus musculus [5]) was “Active” and the Activity (Mus musculus [7]) was “Active”.
`N#Cc1c(Oc2ccc(F)c(NC(=O)Cc3ccc([N+](=O)[O-])cc3)c2)ccc2nc(NC(=O)C3CC3)sc12` gave a pEC50 (HT-29) of less than 4.70.
Molecule `Cc1cccc(NC(=O)Nc2cc(Oc3ccc4nc(NC(=O)C5CC5)sc4c3)ccc2F)c1` has a CC50 at 12 h [1] greater than 50 µM, a pEC50 (HT-29) of 6.24 and a Ratio (Homo sapiens) of 23.6. It also gave a pKd [2] of 7.03 and a pKd [3] of 5.66.
With `Cc1cccc(CC(=O)Nc2cc(Oc3ccc4nc(NC(=O)C5CC5)sc4c3)ccc2F)c1` the CC50 at 12 h [1] was greater than 50 µM, the pEC50 (HT-29) was 6.42 and the pKd [2] was 7.48. It also gave a pKd [3] of 6.49.
With `CCOC(=O)c1cccc(NC(=O)Nc2cc(Oc3ccc4nc(NC(=O)C5CC5)sc4c3)ccc2F)c1` the CC50 at 12 h [1] was greater than 50 µM, the pEC50 (HT-29) was 5.11 and the Ratio (Homo sapiens) was greater than 69.4. The pKd [2] was 7.14 and the pKd [3] was less than 5.30.
With `O=C(Nc1nc2ccc(Oc3ccc(F)c(NCc4cccc(C(F)(F)F)c4)c3)cc2s1)C1CC1` the pEC50 (HT-29) was less than 4.70.
`O=C(CCc1cccc(C(F)(F)F)c1)Nc1cc(Oc2ccc3nc(NC(=O)C4CC4)sc3c2)ccc1F` gave a CC50 at 12 h [1] greater than 50 µM, a pEC50 (HT-29) of 6.19 and a pKd [2] of 6.10. It also gave a pKd [3] of 6.29.
With `CCCCCCCCC(=O)Nc1nc2ccc(Oc3ccc(F)c(NC(=O)Cc4cccc(C(F)(F)F)c4)c3)c(C#N)c2s1` the pEC50 (HT-29) was less than 4.70.
`O=C(Nc1nc2ccc(Oc3ccc(F)c(NC(=O)C4(c5cccc(C(F)(F)F)c5)CC4)c3)cc2s1)C1CC1` showed a CC50 at 12 h [1] greater than 50 µM and a pEC50 (HT-29) of less than 4.70.
Work on `O=C(Cc1ccc2c(c1)OCO2)Nc1cc(Oc2ccc3nc(NC(=O)C4CC4)sc3c2)ccc1F` yielded a CC50 at 12 h [1] greater than 50 µM, a pEC50 (HT-29) of 5.63 and a Ratio (Homo sapiens) of 13. The pKd [2] was 7.09 and the pKd [3] was 5.96.
`N#Cc1c(Oc2ccc(F)c(NC(=O)Cc3cccc(C(F)(F)F)c3)c2)ccc2nc(NC(=O)OCc3ccccc3)sc12` gave a pEC50 (HT-29) of less than 4.70.
`O=C(Cc1cc(C(F)(F)F)cc(C(F)(F)F)c1)Nc1cc(Oc2ccc3nc(NC(=O)C4CC4)sc3c2)ccc1F` showed a CC50 at 12 h [1] greater than 50 µM and a pEC50 (HT-29) of 5.01.
In the case of `O=C(Nc1nc2ccc(Oc3ccc(F)c(NS(=O)(=O)c4cccc(C(F)(F)F)c4)c3)cc2s1)C1CC1`, the pEC50 (HT-29) was less than 4.70.
With `N#Cc1c(Oc2ccc(F)c(NC(=O)c3cccc(C(F)(F)F)c3)c2)ccc2nc(NC(=O)C3CC3)sc12` the pEC50 (HT-29) was less than 4.70.
